ChEMBL document CHEMBL2412990, “Synthesis and pharmacological evaluation of new N-phenylpiperazine derivatives designed as homologues of the antipsychotic lead compound LASSBio-579” (Eur J Med Chem, 2013)
Activity calls are given as the source filed them. No cut-off for these calls is given here.

Tests used:
[1] = system: Alpha-2 adrenergic receptor (Rattus norvegicus); experiment: Antagonist activity at alpha2 adrenoreceptor in rat brain cortical membranes assessed as inhibition of [3H]-RX821002 binding to receptor after 45 mins by competition assay in presence of GTP
[2] = system: Alpha-2 adrenergic receptor (Rattus norvegicus); experiment: Antagonist activity at alpha2 adrenoreceptor in rat brain cortical membranes assessed as inhibition of [3H]-RX821002 binding to receptor after 45 mins by competition assay in absence of GTP
Mus musculus = experiment: Antipsychotic activity in ip dosed CF1 mouse assessed as prevention of ketamine-induced hyperlocomotion compound administered 30 mins prior ketamine challenge measured for 20 mins post challenge; assay type: functional, organism-based
How it was run: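 Mice were pretreated (reference drug orally after 2 h fast; test compound i.p.) and placed in the arena centre. Ketamine 10 mg/kg s.c. was given 30 min later. A blinded observer counted total square crossings over 20 min in a dimly lit room. n = 7–8. Analysed by one-way ANOVA with Newman-Keuls post hoc test.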

[3] = target: 5-hydroxytryptamine receptor 2A (Rattus norvegicus) (UniProt P14842); experiment: Antagonist activity at 5HT2A receptor in rat brain cortical membranes assessed as inhibition of [3H]-ketanserin binding to receptor after 15 mins by competition assay in absence of GTP; assay type: cell membranes
Sequence of 5-hydroxytryptamine receptor 2A (Rattus norvegicus) (P14842 whole entry): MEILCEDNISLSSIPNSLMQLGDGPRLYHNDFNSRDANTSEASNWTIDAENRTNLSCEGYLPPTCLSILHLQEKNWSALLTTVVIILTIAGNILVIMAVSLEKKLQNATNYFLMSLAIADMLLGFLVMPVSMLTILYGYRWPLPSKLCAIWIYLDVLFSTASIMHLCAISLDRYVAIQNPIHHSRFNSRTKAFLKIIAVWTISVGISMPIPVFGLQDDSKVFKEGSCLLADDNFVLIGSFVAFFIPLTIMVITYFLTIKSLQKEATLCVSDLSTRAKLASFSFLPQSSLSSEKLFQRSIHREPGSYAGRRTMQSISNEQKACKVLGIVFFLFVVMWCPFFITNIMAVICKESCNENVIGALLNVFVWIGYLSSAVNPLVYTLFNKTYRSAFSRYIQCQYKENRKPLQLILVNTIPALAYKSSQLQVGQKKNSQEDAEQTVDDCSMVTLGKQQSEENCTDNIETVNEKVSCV
How it was run: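 Rat cortical membranes, 150 µg protein, with 1 nM [3H]-ketanserin and 100 nM prazosin in 50 mM Tris-HCl pH 7.4, 37 °C, 15 min. Non-specific binding was defined with ketanserin. For the GTP shift, paired competition curves were run without and with guanylyl nucleotide (0.1 mM Gpp(NH)p or 1 mM GTP).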

inhibition [1]: Active | inhibition [2]: Active | inhibition [3]: Active
SMILES: Clc1ccc(-n2cc(CCCCN3CCN(c4ccccc4)CC3)cn2)cc1
Activity (Mus musculus): Dose-dependent effect
